Laboratory results from ChEMBL document CHEMBL5154824, “Design and synthesis of multifunctional microtubule targeting agents endowed with dual pro-apoptotic and anti-autophagic efficacy” (Eur J Med Chem, 2022).
Calls of active or inactive are those of the source. The rule behind the calls is not given here.

What was measured:
[1] = Induction of Pro-apoptosis in human HL-60 cells assessed as increase in apoptotic cells at 10 uM after 24 hrs by TMRM dye based flow cytometric analysis; type: functional
[2] = Induction of Pro-apoptosis in human HL-60 cells assessed as increase in apoptotic cells at 25 uM after 24 hrs by TMRM dye based flow cytometric analysis; type: functional
HL-60 [3] = assay: Induction of autophagy in human HL-60 cells assessed as increase in LC3-II protein level at 10 uM in presence of chloroquine […] by Immunoblotting analysis; type: functional, cell-based
[4] = Cytotoxicity against human SKGT4 cells assessed as inhibition of cell growth measured after 72 hrs by MTT assay; type: functional, cell-based; settings: SKGT4, 72 h
In short: (§1)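 Oesophageal adenocarcinoma lines were exposed to at least 8 increasing concentrations for 72 h. Viability was measured by MTT. IC50 is the mean ± SD of at least three independent experiments.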

OE33 = assay: Cytotoxicity against human OE33 cells assessed as inhibition of cell growth measured after 72 hrs by MTT assay; type: functional, cell-based; settings: OE33, 72 h; in short: as §1
KYSE-520 cell line [5] = assay: Cytotoxicity against human KYSE520 cells assessed as inhibition of cell growth measured after 72 hrs by alamar blue viability assay; type: functional, cell-based; settings: KYSE-520, 72 h
In short: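 KYSE-520 oesophageal cells were exposed to at least 8 increasing concentrations for 48 h or 72 h. Viability was read out to give IC50, as the mean ± SD of at least three independent experiments.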

[6] = molecular target: Nuclear factor NF-kappa-B complex (Homo sapiens) (UniProt Q00653+P19838+Q04206); assay: Inhibition of NF-kappaB phosphorylation in human HL-60 cells at 10 uM measured after 2 hrs by Immunoblotting analysis; type: cell-based
Chain of Nuclear factor NF-kappa-B complex (Homo sapiens) (P19838 whole entry, looked up): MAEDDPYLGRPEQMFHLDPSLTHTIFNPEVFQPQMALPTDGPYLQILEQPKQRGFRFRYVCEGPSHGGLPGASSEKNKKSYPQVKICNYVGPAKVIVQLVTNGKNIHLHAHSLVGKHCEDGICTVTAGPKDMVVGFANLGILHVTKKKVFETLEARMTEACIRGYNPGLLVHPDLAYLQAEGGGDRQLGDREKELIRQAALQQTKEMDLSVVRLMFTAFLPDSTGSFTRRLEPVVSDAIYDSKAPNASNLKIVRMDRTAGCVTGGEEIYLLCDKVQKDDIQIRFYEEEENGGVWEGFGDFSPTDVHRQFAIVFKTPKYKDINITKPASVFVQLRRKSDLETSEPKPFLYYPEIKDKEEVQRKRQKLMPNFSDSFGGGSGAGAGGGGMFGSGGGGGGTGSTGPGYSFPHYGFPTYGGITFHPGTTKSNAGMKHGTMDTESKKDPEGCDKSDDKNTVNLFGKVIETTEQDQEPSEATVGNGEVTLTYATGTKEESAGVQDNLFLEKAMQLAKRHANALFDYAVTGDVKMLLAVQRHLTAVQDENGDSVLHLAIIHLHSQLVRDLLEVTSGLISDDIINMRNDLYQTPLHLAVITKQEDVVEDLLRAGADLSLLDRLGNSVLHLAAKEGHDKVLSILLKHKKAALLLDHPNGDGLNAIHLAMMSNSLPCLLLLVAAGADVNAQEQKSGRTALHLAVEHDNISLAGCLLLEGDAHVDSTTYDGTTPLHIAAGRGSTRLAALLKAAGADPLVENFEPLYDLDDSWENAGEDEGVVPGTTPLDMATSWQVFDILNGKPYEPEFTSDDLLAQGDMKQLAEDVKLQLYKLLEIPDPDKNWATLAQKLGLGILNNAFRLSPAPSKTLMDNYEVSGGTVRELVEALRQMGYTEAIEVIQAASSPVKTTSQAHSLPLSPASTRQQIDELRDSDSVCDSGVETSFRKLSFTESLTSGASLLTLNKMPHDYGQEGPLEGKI
Chain of Nuclear factor NF-kappa-B complex (Homo sapiens) (Q00653 whole entry, looked up): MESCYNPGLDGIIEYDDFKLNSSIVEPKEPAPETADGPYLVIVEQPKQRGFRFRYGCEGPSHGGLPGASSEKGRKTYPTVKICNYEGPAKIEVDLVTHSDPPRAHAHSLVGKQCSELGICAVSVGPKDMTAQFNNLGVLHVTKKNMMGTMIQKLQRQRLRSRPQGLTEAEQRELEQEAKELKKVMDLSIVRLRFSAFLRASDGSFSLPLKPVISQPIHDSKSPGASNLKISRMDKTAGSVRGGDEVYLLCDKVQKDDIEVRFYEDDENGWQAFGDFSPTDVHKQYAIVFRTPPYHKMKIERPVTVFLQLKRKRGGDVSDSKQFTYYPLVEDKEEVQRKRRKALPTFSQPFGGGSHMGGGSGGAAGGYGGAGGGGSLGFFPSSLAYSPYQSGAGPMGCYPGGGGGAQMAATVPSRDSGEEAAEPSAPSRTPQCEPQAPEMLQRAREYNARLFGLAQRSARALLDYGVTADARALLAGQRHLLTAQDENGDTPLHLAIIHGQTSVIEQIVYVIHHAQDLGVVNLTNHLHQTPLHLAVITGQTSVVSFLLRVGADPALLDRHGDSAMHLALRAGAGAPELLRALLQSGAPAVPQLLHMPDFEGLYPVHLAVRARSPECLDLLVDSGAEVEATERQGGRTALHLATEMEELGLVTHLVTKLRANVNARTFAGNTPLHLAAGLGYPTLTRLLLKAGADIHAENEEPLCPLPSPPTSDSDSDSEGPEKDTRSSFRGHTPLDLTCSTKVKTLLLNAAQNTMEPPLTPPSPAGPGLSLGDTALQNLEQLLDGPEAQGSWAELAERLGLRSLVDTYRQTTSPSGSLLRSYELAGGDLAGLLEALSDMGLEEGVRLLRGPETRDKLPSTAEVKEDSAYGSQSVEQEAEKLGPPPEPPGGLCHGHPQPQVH
Chain of Nuclear factor NF-kappa-B complex (Homo sapiens) (Q04206 whole entry, looked up): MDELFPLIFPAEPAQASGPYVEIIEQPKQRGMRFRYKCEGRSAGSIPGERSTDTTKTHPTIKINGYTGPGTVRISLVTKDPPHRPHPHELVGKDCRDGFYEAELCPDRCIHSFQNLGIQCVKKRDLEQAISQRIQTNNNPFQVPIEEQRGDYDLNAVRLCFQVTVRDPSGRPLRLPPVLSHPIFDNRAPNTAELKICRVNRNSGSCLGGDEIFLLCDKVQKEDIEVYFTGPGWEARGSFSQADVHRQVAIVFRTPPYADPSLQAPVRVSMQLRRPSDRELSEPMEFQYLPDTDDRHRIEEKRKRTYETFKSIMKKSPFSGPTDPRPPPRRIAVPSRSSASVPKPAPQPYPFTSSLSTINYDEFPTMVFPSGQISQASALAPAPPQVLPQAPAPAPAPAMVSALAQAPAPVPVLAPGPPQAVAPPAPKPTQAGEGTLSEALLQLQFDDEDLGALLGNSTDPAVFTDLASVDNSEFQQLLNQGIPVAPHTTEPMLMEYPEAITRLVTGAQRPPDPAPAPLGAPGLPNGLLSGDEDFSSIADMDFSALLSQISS
In short: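 HL-60 cells were treated at 10 μM or with DMSO vehicle for 2 h. Phospho-NF-κB and phospho-Erk1/2 were immunoblotted and quantified by densitometry relative to β-tubulin. Data are mean ± SD (n = 2), analysed by one-way ANOVA.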

[7] = Induction of Pro-apoptosis in human HL-60 cells assessed as increase in apoptotic cells at 10 uM after 48 hrs by Annexin-V/PI-staining based flow cytometry; type: functional
OE19 = assay: Cytotoxicity against human OE19 cells assessed as inhibition of cell growth measured after 72 hrs by MTT assay; type: functional, cell-based; settings: OE19, 72 h; in short: as §1
KYSE-520 cell line [8] = assay: Induction of apoptosis in human KYSE520 cells assessed as increase in apoptotic cells at 3 to 10 uM after 72 hrs by Annexin V-FITC/PI staining based flow cytometry method; type: functional, cell-based; settings: dose 3-10 µM
In short: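 KYSE-520 cells were treated at 3 and 10 μM for 72 h, then analysed by flow cytometry after Annexin V/PI dual staining.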

HL-60 [9] = assay: Induction of autophagy in human HL-60 cells assessed as increase in p62 protein level at 10 uM […] by Immunoblotting analysis; type: functional, cell-based
Emu-TCL1 = assay: Induction of apoptosis in mouse Emu-TCL1 cells model of CLL assessed as mitochondrial membrane depolarization at 10 uM after 48 hrs by TMRM dye based flow cytometric analysis; type: functional, cell-based
In short: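 Splenocytes from Eμ-TCL1 leukaemic mice were treated with 10 μM or DMSO vehicle for 48 h, then TMRM-loaded. Flow cytometry gave the percentage of TMRM-low cells as mean ± SD (n = 3).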

HL-60 [10] = assay: Induction of autophagy in human HL-60 cells assessed as increase in LC3-II protein level at 10 uM measured up to 1 hr by Immunoblotting analysis; type: functional, cell-based
SCC-4 [11] = assay: Induction of autophagy in human SCC-4 cells assessed as increase in LC3-II to LC3-I ratio at 10 uM in absence of EBSS measured after 3 hrs by Western blot analysis; type: functional, cell-based
In short: (§2)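 SCC4 cells were pre-incubated with or without EBSS for 30 min, then given 10 μM compound, with 10 μM chloroquine as reference, for 3 h. LC3-I/II was assessed by Western blot with GAPDH loading control. The LC3-II/LC3-I ratio came from densitometry, as mean ± SEM of four experiments, with an unpaired one-tailed t-test.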

SCC-4 [12] = assay: Induction of autophagy in human SCC-4 cells assessed as increase in LC3-II to LC3-I ratio at 10 uM incubated for 30 mins in presence of EBSS followed by compound addition and measured after 3 hrs by Western blot analysis; type: functional, cell-based; in short: as §2
NIH3T3 = assay: Cytotoxicity against mouse NIH3T3 cells assessed as inhibition of cell growth measured after 24 hrs by neutral red uptake assay; type: functional, cell-based; settings: NIH3T3, 24 h
In short: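 Neutral red uptake viability test. NIH3T3 fibroblasts or primary human oral epithelial cells were exposed to compound at 0.1 to 120 μM. EC50 was derived, with SD below 5%.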

[13] = Induction of Pro-apoptosis in human HL-60 cells assessed as increase in apoptotic cells at 50 uM after 48 hrs by TMRM dye based flow cytometric analysis; type: functional
[14] = Induction of Pro-apoptosis in human HL-60 cells assessed as increase in apoptotic cells at 20 uM after 48 hrs by TMRM dye based flow cytometric analysis; type: functional
SCC-4 [15] = assay: Cytotoxicity against human SCC-4 cells assessed as reduction in cell viability measured after 48 hrs by alamar blue viability assay; type: functional, cell-based; settings: SCC-4, 48 h
In short: (§3)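 Oral squamous carcinoma cells were exposed for 48 h to at least 8 increasing concentrations. Viability was read by AlamarBlue. IC50 is the concentration that halves viability, taken as the mean ± SD of at least three independent experiments.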

Ca9-22 = assay: Cytotoxicity against human Ca9-22 cells assessed as reduction in cell viability measured after 48 hrs by alamar blue viability assay; type: functional, cell-based; settings: Ca9-22, 48 h; in short: as §3

For `CN(C)C(=O)OC1=C(c2cccc3ccccc23)Oc2ccc(Cl)cc2-n2cccc21`, the Activity [1] was “>=50%” and the Activity [2] was “>=50%”.

In the case of `CC(=O)OC1=C(c2cccc3ncccc23)Oc2cc3ccccc3cc2-n2cccc21`, the Activity (HL-60 [3]) is reported as “Active”, the IC50 [4] is reported as 510 nM and the IC50 (OE33) is reported as 320 nM. For the same compound, the IC50 (KYSE-520 cell line [5]) was 138000 nM, the inhibition [6] was “Active” and the Activity [7] was “>=70%”. For the same compound, the IC50 (OE19) was 730 nM, the Activity (KYSE-520 cell line [8]) was “Active” and the Activity (HL-60 [9]) was “Active”. The Activity (Emu-TCL1) was “Active”, the Activity (HL-60 [10]) was “Active” and the Activity (SCC-4 [11]) was “Active”. The Activity (SCC-4 [12]) was “Active”.

In the case of `CC(=O)OC1=C(c2cccc3ccccc23)Oc2cc3c(cc2-n2cccc21)OCCO3`, the EC50 (NIH3T3) is reported as 100 nM, the Activity [1] is reported as “>=50%” and the Activity [2] is reported as “>=50%”.

With `CC(=O)OC1=C(c2cccc3ccccc23)Oc2ccc(N3CCN(C(C)=O)CC3)cc2-n2cccc21` the Activity [13] was “>=70%” and the Activity [14] was <30%.

With `CN(C)C(=O)OC1=C(c2cccc3ccccc23)Oc2ccccc2-n2cccc21` the IC50 (SCC-4 [15]) was 160 nM, the Activity [7] was “>=70%” and the IC50 (Ca9-22) was 170 nM.

With `CC(C)(C)OC(=O)N1CCC(C(=O)OC2=C(c3cccc4ncccc34)Oc3cc4ccccc4cc3-n3cccc32)CC1` the EC50 (NIH3T3) was 6000 nM, the Activity [7] was “>=30%” and the Activity (Emu-TCL1) was “Active”.

For `CC(=O)OC1=C(c2cccc3ccccc23)Oc2ccc(N3CCN(C)CC3)cc2-n2cccc21`, the EC50 (NIH3T3) was 45000 nM, the Activity [7] was <30% and the Activity (Emu-TCL1) was “Active”.

In the case of `CCN(CC)C(=O)OC1=C(c2cccc3ccccc23)Oc2ccc(N3CCN(C)CC3)cc2-n2cccc21`, the EC50 (NIH3T3) is reported as 5000 nM, the Activity [7] is reported as <30% and the Activity (Emu-TCL1) is reported as “Active”.
